Compounds with a hit are over-represented: about 1.9% of the library has one in this group of screens.
M5 ag – CHRM5 agonism in calcium assay. CHO-K1 hM5 cells, Fluo-8 calcium fluorescence; 0% DMSO wells, 100% maximal acetylcholine response. AID 624037. actives 0.19% (n = 360,000). activation, % at 3 µM;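 active means activation above the run's mean over test compounds plus 3 SD, cut at about 23% in these data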;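 further: signal is peak over basal fluorescence ratio across the kinetic read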
Target sequence (P08912 whole entry, looked up): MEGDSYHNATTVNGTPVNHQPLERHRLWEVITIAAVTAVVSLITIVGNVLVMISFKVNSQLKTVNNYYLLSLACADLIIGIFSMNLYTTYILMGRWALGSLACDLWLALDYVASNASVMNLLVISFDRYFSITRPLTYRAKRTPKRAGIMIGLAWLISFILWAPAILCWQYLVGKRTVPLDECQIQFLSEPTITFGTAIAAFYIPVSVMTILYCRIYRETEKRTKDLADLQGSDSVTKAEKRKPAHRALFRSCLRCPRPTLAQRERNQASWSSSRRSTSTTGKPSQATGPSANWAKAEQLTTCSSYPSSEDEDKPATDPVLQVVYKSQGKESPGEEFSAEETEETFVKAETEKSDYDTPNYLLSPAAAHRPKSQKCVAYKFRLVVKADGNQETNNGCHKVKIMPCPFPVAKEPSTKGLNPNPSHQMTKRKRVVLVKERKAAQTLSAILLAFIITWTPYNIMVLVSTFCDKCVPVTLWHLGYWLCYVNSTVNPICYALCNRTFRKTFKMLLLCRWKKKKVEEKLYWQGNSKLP
CHRM4 antagonist – blocks acetylcholine activation of human M4 receptor. inhibition, % at 3 µM. actives 0.73% (n = 360,000). P08173. AID 624125. CHO-hM4 cells, ACh EC80, Fluo-8 calcium fluorescence;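 active means inhibition above its plate's cutoff, the mean inhibition of sample wells plus 3 SD, cut at about 27% in these data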;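 further: 0% = acetylcholine EC80 with DMSO and 100% = DMSO without agonist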
CHRM4 agonist – agonists of human muscarinic M4 receptor (CHRM4). P08173. CHO-K1 hM4/Gqi5, Fluo-8 calcium fluorescence; vehicle 0%, full acetylcholine response 100%. activation, % at 3 µM. actives 0.14% (n = 360,000);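 active means activation above the run mean over all test wells plus 3 SD, cut at about 32% in these data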;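 further: peak over basal fluorescence ratio per well then scaled between controls; 0% = DMSO wells and 100% = acetylcholine at EC100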
CHRM5 antagonist – blocks acetylcholine activation of human M5 receptor; inhibition, % at 3 µM; actives 0.59% (n = 360,000); AID 624040; CHO-hM5 cells, Fluo-8 calcium fluorescence, ACh EC80; P08912;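 active means inhibition above a per-plate cutoff, the mean of that plate's test compounds plus 3 SD, cut at about 27% in these data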;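 further: 0% = acetylcholine EC80 with DMSO and 100% = DMSO without agonist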
CHRM4 PAM – CHRM4 positive allosteric modulation; P08173; CHO-K1 hM4/Gqi5, Fluo-8 calcium fluorescence, ACh EC20; 0% = ACh EC20, 100% = maximal ACh; activation, % at 3 µM; actives 0.4% (n = 360,000); AID 624126;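 active means activation above its plate's cutoff, the mean activation of sample wells plus 3 SD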
CHRM5 PAM – potentiates acetylcholine response at human M5 receptor | P08912 | CHO-K1 hM5, Fluo-8 calcium, ACh EC20 PAM; 0% = ACh EC20, 100% = ACh EC100 | activation, % at 3 µM | actives 0.3% (n = 360,000) | AID 624038;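 active means activation above the run cutoff, the mean activation of all test compounds plus 3 SD, cut at about 18% in these data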
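Assay system – human M5 receptor in CHO-K1 cells · Read-out – % activation, ACh-normalized · Technique – Fluo-8 calcium fluorescence · Dosing – single-point, 3 µM nominal · Incubation – Fluo-8 loading 80 min at 37 °C plus 30 min room temperature · Repeats – singlicate, one well per test compound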
Numbers without * were called inactive.

SMILES	M5 ag	CHRM4 antagonist	CHRM4 agonist	CHRM5 antagonist	CHRM4 PAM	CHRM5 PAM
Cn1nc(C(C)(C)C)c([N+](=O)[O-])c1C(=O)N1CCCCCC1	-2.5	-3.1	1.7	-3.3	4.5	1.6
CSC1=NSC2=NC(=O)/C(=C/c3coc4ccccc4c3=O)C(=N)N12	45.2*	17.8	33.1*	40.9*	-12.5	-19.2
CC(=O)c1c(N)c(C#N)c(C)n1-c1ccc(Br)cc1	5.6	-4.1	0.4	27.0*	4.1	34.6*
O=Cc1ccc(-c2ccccc2C(=O)O)o1	-0.3	1.5	1.2	11.2	1.4	-5.3
C[C@@H]1CCCCO[C@H](CN(C)S(=O)(=O)c2cn(C)cn2)[C@@H](C)CN([C@H](C)CO)C(=O)c2cc(NC(=O)c3ccncc3)ccc2O1	1.2	-32.1	-0.1	-16.1	17.6*	6.0
Cc1ccc(-n2nnnc2Sc2ccc(S(=O)(=O)NCCN(C)C)cc2[N+](=O)[O-])cc1	-7.8	34.4*	11.0	1.8	-17.7	-6.2
Cc1nc2c(C)cccn2c1/C(O)=C1\C(=O)C(=O)N(CCN(C)C)C1c1ccco1 (stereo not drawn)	7.2	-9.8	0.8	-13.0	12.4	21.0*
CN(Cc1nc2ccccc2n1C)S(=O)(=O)c1ccc(Cl)cc1	-4.7	-0.2	0.9	-4.2	25.0*	4.2
O=C1/C(=C\c2c(NCCOCCO)nc3ccccn3c2=O)SC(=S)N1Cc1ccco1	60.2*	23.6	19.4	18.9	-11.5	-9.8
O=C(c1ccc(F)cc1)N1CCC(C(=O)N2CCN(c3ncccn3)CC2)CC1	3.5	-1.1	1.8	-1.8	17.6	-0.1
O=C(NNc1nc(=O)c2cccnc2s1)c1ccccc1O	-3.3	5.1	0.0	18.4	4.6	-11.4
O=C(CCC1CCN(Cc2nccs2)CC1)Nc1ccccc1	-0.9	-10.3	1.3	28.7*	-0.4	-8.6
CC(=C/c1ccccc1)/C=N/NC(=O)c1cccs1	-4.8	-3.3	-0.9	3.3	-0.8	-4.5
O[Si](CCCN1CCCCC1)(c1ccc(F)cc1)C1CCCCC1 (stereo not drawn)	0.6	90.1*	4.7	74.4*	-18.9	-18.4
O=C1O[C@H]([C@@H](O)CO)C(O)=C1O	69.7*	-10.6	8.8	-5.3	-0.8	-20.4
COc1ccc(NC(=S)NC(NC(=O)c2cccc(Cl)c2)C(Cl)(Cl)Cl)c([N+](=O)[O-])c1 (stereo not drawn)	11.8	8.1	21.5	39.3*	-5.0	-19.1
O=C(N/C(=C/c1cccc([N+](=O)[O-])c1)C(=O)N1CCCCCC1)c1cccs1	0.3	-6.0	1.4	-2.2	8.3	-0.1
CN(C)c1ccc(C(=O)/C=C/c2cccnc2)cc1	-1.3	1.4	0.7	4.4	-0.2	-3.8
O=C(/C=C/c1ccccc1)CC(O)(c1ccccc1)C(F)(F)F (stereo not drawn)	-7.0	30.9*	-2.0	7.4	-26.7	-5.0
COc1ccc(OC)c(-c2cc(C(=O)N/N=C/c3ccc(F)cc3)c3ccccc3n2)c1	-3.4	1.7	-1.3	19.2	-8.2	-14.1
COc1cc(N=Nc2ccc(C(=O)N(C)C)cc2)c(C)cc1N	0.6	-2.2	8.3	-1.3	-0.9	-7.0
NC(=O)c1ccsc1NC(=O)CS(=O)(=O)c1ccc(F)cc1	-2.0	-6.5	1.3	8.0	3.4	-1.9
CC1(C(=O)NS(=O)(=O)c2cccs2)CCN1C(=O)C1CC1 (stereo not drawn)	1.9	-6.2	0.3	3.8	2.6	0.8
COc1cc(C(=O)NCc2ccccc2)ccc1OC(F)F	-2.0	-1.4	0.5	10.0	2.7	-6.4
CC(c1ccccc1)C1OCC(C[N+]2(C)CCCCC2)O1 (stereo not drawn)	-9.1	45.4*	-0.1	30.1*	-24.2	-17.6
SMILES	M5 ag	CHRM4 antagonist	CHRM4 agonist	CHRM5 antagonist	CHRM4 PAM	CHRM5 PAM
COc1ccc2c(c1)OC[C@H]1[C@H]2N2C(=O)c3cc(Cl)ccc3NC(=O)[C@@]2(C)[C@H]1c1ccccc1	-1.0	35.9*	2.1	10.9	-7.5	-8.7
Cc1ccc2c(c1)C(=O)N1[C@H]3c4ccccc4OC[C@@H]3[C@H](c3ccccc3)[C@]1(C)C(=O)N2	-5.6	52.7*	0.5	17.2	-14.3	-35.7
COC(=O)c1cc(C(=O)c2cccc(Cl)c2Cl)cn1C	-4.3	15.8	-0.5	7.0	-6.2	-6.1
Nc1nc2cc3c(cc2cc1C(=O)NCc1ccc(F)cc1)OCO3	11.1	11.3	15.0	27.0*	-6.8	-19.1
CCOc1ccc(NC(=O)Nc2ccc3nsnc3c2)cc1	5.5	1.6	17.4	32.6*	-11.5	-22.9
C=CCN=C1CCCc2c1[nH]c1ccc(C)cc21	-5.9	0.6	-0.6	5.3	0.1	1.6
COc1cccc(C(=O)NCCSCc2c(F)cccc2Cl)c1	-12.9	-12.4	5.7	-3.4	-1.7	10.0
COc1ccc(-n2nnnc2C(c2ccccc2OC(F)(F)F)N2CCN(C/C=C/c3ccccc3)CC2)cc1 (stereo not drawn)	-6.4	-25.9	0.5	5.0	-7.8	-19.4
COc1ccc(C(c2nnnn2-c2ccc(OC)cc2)N2CCN(C/C=C/c3ccccc3)CC2)cc1 (stereo not drawn)	-7.5	7.5	3.6	50.8*	-14.4	-22.5
COc1cc2[nH]c3c(=O)n4c(nc3c2cc1OC)SCCC4	-2.2	5.5	-0.5	-10.5	7.1	2.3
COc1ccc(-c2csc(NC(C)=O)n2)cc1OC	-1.9	-1.2	0.9	2.6	1.7	-2.3
COCCNC(=O)C(c1ccc(C)o1)N(Cc1ccc(F)cc1)C(=O)Cn1nnc2ccccc21 (stereo not drawn)	-5.1	-8.3	1.6	1.4	0.6	22.5*
O=C(c1ccccc1Nc1ccc(SC(F)F)cc1)N1CCCCC1	-3.6	20.3	0.3	0.8	36.5*	6.4
CCN(CC)c1ccc2nc3ccccc3[n+](CC)c2c1	-21.7	27.4*	-0.3	-5.3	-14.0	6.0
Cc1ccc(CONC(=O)c2cccc([N+](=O)[O-])c2)cc1	0.8	1.9	0.2	-0.2	0.5	4.5
CCc1ccc(C2C(C#N)=C(N)N(N(C)C)C3=C2C(=O)CCC3)cc1 (stereo not drawn)	-1.4	11.4	1.9	11.2	-2.9	-5.0
CNc1cc(-c2cc(OC)ccc2OC)ncn1	-0.3	72.9*	-0.7	0.8	-11.9	0.2
CN1CCc2c(c3ccccc3n2Cc2ccccc2)C1	-1.7	56.9*	1.2	42.2*	-16.9	-18.9
O=C(Nc1ccnn1C1CCN(C(=O)c2ccc(C(F)(F)F)cc2)CC1)C1CC1	-6.9	-12.1	1.6	5.4	4.5	-5.5
COCCN(C(=O)COC(=O)c1nc(Cl)ccc1Cl)c1c(N)n(Cc2ccccc2)c(=O)[nH]c1=O	1.1	26.9*	-0.1	1.8	-5.7	-0.6
CC1CCCCN1C(=O)COC(=O)C1CCN(S(=O)(=O)c2c(Cl)cccc2Cl)CC1 (stereo not drawn)	0.7	-3.8	7.3	7.6	-5.0	-4.4
COc1ccc(NC(=O)CSC2=C(C#N)C(c3ccco3)C3=C(CCCC3=O)N2)c(OC)c1 (stereo not drawn)	-4.7	2.1	4.1	42.1*	1.1	-13.2
Cc1cccc(NC(=O)COc2ccc(Br)cc2)n1	-2.9	0.5	0.1	26.0	3.4	33.5*
